Rows were chosen to be rich in hits. Some 1.2% of all compounds tested hit in one or more screens of this group.
DDE Tn7 FP inh: DD(E)-Tn7 binding inhibition, primary FP screen. P02675. FP displacement of FITC-Tn7 peptide from fibrin DD(E); 0% = median of compound wells per plate. inhibition, % at 8.3 µM. 0.13% of 370,000 active. AID 720508;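 active = inhibition above the mean of compounds falling within the control limits plus 3 SD of them, cut at about 14% in these data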;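 also: 0% = plate median of compound wells and 100% = 10 µM Aha-Tn7 peptide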
Target sequence (P02675 whole entry, looked up): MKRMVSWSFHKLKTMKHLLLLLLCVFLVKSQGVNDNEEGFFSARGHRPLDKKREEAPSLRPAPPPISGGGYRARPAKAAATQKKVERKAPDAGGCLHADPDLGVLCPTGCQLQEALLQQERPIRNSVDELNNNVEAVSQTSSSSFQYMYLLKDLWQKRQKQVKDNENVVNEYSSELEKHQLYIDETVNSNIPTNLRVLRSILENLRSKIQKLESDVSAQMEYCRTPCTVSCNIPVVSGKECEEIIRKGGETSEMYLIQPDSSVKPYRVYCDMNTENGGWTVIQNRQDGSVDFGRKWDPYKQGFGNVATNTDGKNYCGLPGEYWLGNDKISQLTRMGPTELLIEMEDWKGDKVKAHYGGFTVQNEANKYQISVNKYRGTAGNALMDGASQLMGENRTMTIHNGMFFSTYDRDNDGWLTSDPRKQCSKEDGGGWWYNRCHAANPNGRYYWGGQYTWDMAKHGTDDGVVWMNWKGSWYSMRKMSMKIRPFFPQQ
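Assay system: human fibrin DD(E). Input: DD(E) 2 µM final. Medium: Tris buffer with calcium and detergent, pH 7.8. Compound dosing: single point at 8.3 µM. Timing: 10 min plus 3 h, room temperature. Technique: fluorescence polarization of the labelled Tn7 tracer. Read-out: percent inhibition. Replicates: singlicate testing.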
Tn6 DDE FP: disrupts Tn6 cyclic peptide binding to fibrin D-Dimer-E complex; inhibition, % at 8.3 µM; 0.21% of 370,000 active; Fibrin DD(E) TRITC-Tn6 fluorescence polarization displacement;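 active = inhibition above a per-campaign cutoff: mean of compounds within control limits plus 3 SD, cut at about 15% in these data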;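 also: 0% = median of all compound wells on the plate and 100% = blocking peptide control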
CRFR2-BP ag: agonists of human CRF-binding protein/CRF-R2 receptor complex; 0.46% of 350,000 active; activation, % at 13.2 µM; AID 588473; HEK293 CRF-R2/CRF-BP, calcium dye fluorescence (FLIPR); percent of saturating CRF peptide response;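 active = activation of at least 50%, plus an integration ratio under a set limit after plate pattern correction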;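 also: plate controls were neutral control wells without compound for no effect and CRF at EC100 for full effect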
CRFBP-R2 block: CRF-BP/CRF-R2 complex antagonism. inhibition, % at 11.8 µM. 0.59% of 350,000 active. HEK293 CRF-R2/CRF-BP, CRF-induced calcium fluorescence;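 active = inhibition of the ligand-induced calcium signal above about 50% at the single tested concentration, limit read from the data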
Starred values were filed as active, the others as inactive; . = no result given.

SMILES	DDE Tn7 FP inh	Tn6 DDE FP	CRFR2-BP ag	CRFBP-R2 block
CCN(CC)c1ccc(/C=N/c2sc3c(c2C#N)C2CCN3CC2)c(O)c1	.	.	171*	-160
CN1/C(=C\C=C2C(=O)NC(=O)NC2=O)C(C)(C)c2ccccc21	-29	5	378*	-383
O=c1[nH]c(O)c(/C=C2/C=CC(c3cc(Cl)ccc3Cl)=N2)c(=O)[nH]1	1	-4	103*	-102
CCCCCP(=O)(O)c1ccccc1	-1	-3	-1	-2
CN1C(=O)/C(=C\c2ccc(N3CCCCC3)o2)C(=O)NC1=S	-12	3	130*	-69
Oc1c(Br)cc(-c2ccccc2)cc1Br	-4	-1	-2	72*
Cn1c(O)c(C=Nc2ccccc2)c(=O)n(C)c1=O	2	5	0	-3
COC(=O)C1=C(c2ccc(OC(F)(F)F)cc2)C[C@@H]2CC[C@H]1N2C(=O)NCc1ccco1	-1	-1	.	.
O=P(Nc1ccccc1)(Oc1ccccc1)Oc1ccccc1	-1	6	0	-11
CCOc1ccc(-n2c(O)c(/C=C3\C=Nc4ccccc43)c(=O)[nH]c2=O)cc1	-8	-1	108*	-62
CNc1cc(Cl)c2nonc2c1[N+](=O)[O-]	0	-1	1	75*
Cc1ccccc1[N+](=O)[O-]	-1	2	13	51*
CN(C)c1ccc(/C=C/[N+](=O)[O-])cc1	-1	-7	101*	-118
C[C@H]1CC[C@@H]2[C@@H](C)[C@H]3[C@H](C[C@H]4[C@@H]5CC=C6C[C@@H](O[C@@H]7O[C@H](CO)[C@H](O)[C@H](O[C@@H]8O[C@H](CO)[C@@H](O)[C@H](O)[C@H]8O)[C@H]7O[C@@H]7O[C@@H](C)[C@H](O)[C@@H](O)[C@H]7O)CC[C@]6(C)[C@H]5CC[C@]34C)N2C1	0	2	67*	-22
CC(C)(C)c1ccc(O)c(N=Cc2c(O)ccc3ccccc23)c1	4	-8	60*	-73
CN1/C(=C\C=Nc2ccccc2)C(C)(C)c2ccccc21	-8	6	3	-16
CCOC(=O)Cn1cc(C=C2C(=O)N(C)C(=O)N(C)C2=O)c2ccccc21	-3	-5	66*	-49
C=C(C=O)CC1CC(O)[C@]2(C)OC3CC4OC5C[C@]6(C)O[C@]7(C)CCC8OC9C[C@]%10(C)OC%11C(C)=CC(=O)OC%11CC%10OC9C[C@@H](C)C8OC7CC6O[C@]5(C)C/C=C\C4OC3CC2O1 (stereo partly drawn)	7	4	.	.
O=C(c1ccccc1)N1Cc2cc(Br)ccc2-n2nncc2C1	1	7	.	.
CCOc1ccc(N2C(=O)NC(=O)/C(=C\c3ccc(N4CCCCC4)o3)C2=O)cc1	-3	-10	57*	-41
O=c1[nH]c2ccccc2n1C1CCN(C(c2cccc3ccccc23)c2nnnn2-c2ccc3c(c2)OCCO3)CC1 (stereo not drawn)	-6	-3	.	.
COc1ccc(CCn2c(O)c(C=Nc3ccc(F)cc3)c(=O)[nH]c2=O)cc1OC	-4	-12	4	-11
CCCCCCCCCCOC(=O)CCN1CC1	.	.	8	51*
CN1C(=O)/C(=C/c2ccc(N3CCCCCC3)o2)C(=O)NC1=S	-3	-3	45	-34
O=C(NC(CCC(O)CO)P(=O)(Oc1ccccc1)Oc1ccccc1)OCc1ccccc1 (stereo not drawn)	-6	4	.	.
SMILES	DDE Tn7 FP inh	Tn6 DDE FP	CRFR2-BP ag	CRFBP-R2 block
CNC(=S)N1CCN(CCN=Cc2c(O)n(-c3ccc(C)cc3)c(=S)[nH]c2=O)CC1	4	1	2	-5
CCN(CC)c1ccc(N=Cc2c(O)n(Cc3ccco3)c(=O)[nH]c2=O)cc1	-1	-11	60*	-49
O=C(/C=C/c1c[nH]c2ccccc12)c1c(O)n(CCc2ccccc2)c(=O)[nH]c1=O	2	-3	166*	-132
Cn1c(O)c(/C=C/C=Nc2ccccc2)c(=O)n(C)c1=O	-20	0	85*	-63
O=C(CN1C(=O)[C@@H](Cc2ccc(O)cc2)N=C(c2ccccc2)c2ccccc21)NC1CCCCC1	8	-2	.	.
Cn1cc(/C=C2\C(=O)NC(=O)N(c3ccccc3)C2=O)c2ccccc21	1	1	115*	-71
O=c1[nH]c2ccccc2n1C1CCN(C(c2cc3ccccc3o2)c2nnnn2-c2ccc3c(c2)OCCO3)CC1 (stereo not drawn)	15*	-6	.	.
CCCC(=O)N1c2ccc(Cl)cc2C(c2ccccc2)=NCC1C(=O)NC(C)(C)C (stereo not drawn)	-2	5	.	.
O=C(COc1ccccc1F)N1CCN(CCN2C(=O)c3cccc4cccc(c34)C2=O)CC1	1	-1	0	70*
CCC1CN2CCc3cc(OC)c(OC)cc3C2CC1CC1NCCc2c1[nH]c1ccc(O)cc21 (stereo not drawn)	-3	6	5	51*
O=S(=O)(c1ccc(Cl)cc1)N1Cc2ccc(Br)cc2-n2nncc2C1	-1	-2	.	.
CCN(CCO)c1ccc(N=Cc2c(O)n(C)c(=S)[nH]c2=O)cc1	-1	9	87*	-102
Cc1cc(OC(=O)c2ccco2)c2c3c(c(=O)oc2c1)CCCC3	3	4	0	40
C/C(=C\c1ccc(N(C)C)cc1)[N+](=O)[O-]	1	-3	6	1
CN(C(=O)Oc1ccc(C(=O)c2ccc(Cl)cc2)cc1)c1ccccc1	-9	0	9	50*
O=C(NCCN1CCC2(CC1)C(=O)NCN2c1ccccc1)c1cccs1	-2	-6	.	.
N#CCCC#N	-7	1	.	.
Cc1cccc(C(C)c2cnc[nH]2)c1C (stereo not drawn)	6	-6	.	.
COc1ccc(-[n+]2c(-c3ccccc3)cc(-c3ccc(C)cc3)cc2-c2ccccc2)cc1	-1	-6	82*	-81
CC(NC(=O)OC1CC2CCC1(C)C2(C)C)P(=O)(Oc1ccccc1)Oc1ccccc1 (stereo not drawn)	2	6	.	.
CNP(=O)(Oc1ccccc1)OC12CC3CC(CC(C3)C1)C2 (stereo not drawn)	-4	-8	2	78*
COP(=O)(OC)C(C)NC(=O)OCc1ccccc1 (stereo not drawn)	-1	1	.	.
CC(C)c1ccc(C(c2c(O)c3ccccc3oc2=O)c2c(O)c3ccccc3oc2=O)cc1	0	-7	-3	64*
O=C(C(=C1N(Cc2ccc(Cl)nc2)CCN1Cc1ccc(Cl)nc1)[N+](=O)[O-])C(Cl)Cl	-1	6	148*	-91
COc1cccc(NC2=NCCS2)c1	-2	2	.	.
O=C(COc1ccccc1)N1CCN(CCN2C(=O)c3cccc4cccc(c34)C2=O)CC1	8	1	-5	-19
COC(=O)C(O)(c1ccc(NC(=O)c2cccs2)c(C)c1)C(F)(F)F (stereo not drawn)	4	-5	-1	9
COC(=O)C1=C[C@H]([C@@H](C)[C@H](OC)c2ccccc2Br)[C@@H]2[C@H]1c1ccccc1N2C	-14	-1	.	.
